Test results from ChEMBL document CHEMBL3407386, “Design, synthesis, and biological evaluation of tetrazole analogs of Cl-amidine as protein arginine deiminase inhibitors” (J Med Chem, 2015).
Blank lines part the entries; values can stand above or below the compound they belong to. Active and inactive are the calls of the source. The rule behind the calls is not given here.

Key:
[1] = biological target: Protein-arginine deiminase type-4 (Homo sapiens) (UniProt Q9UM07); assay: Inhibition of PAD4 (unknown origin) using N-alpha-benzoyl-L-arginine ethyl ester as substrate assessed as citrulline production after 15 mins by COLDER assay
U2OS [2] = assay: Antiproliferative activity against human U2OS cells expressing PAD4 assessed as cell viability at 20 uM after 72 hrs by XTT assay; assay type: functional
Summary of the method: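 U2OS cells were treated the next day at 20 μM final for 72 h, with DMSO and Triton X-100 as controls. Viability was read by XTT absorbance at 475 nm.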

[3] = biological target: Protein-arginine deiminase type-4 (Mus musculus) (UniProt Q9Z183); assay: Inhibition of PAD4 in C57BL/6 mouse bone marrow neutrophils assessed as inhibition of PMA-stimulated neutrophil extracellular trap formation at 2 to 200 uM preincubated for 30 mins followed by PMA stimulation measured after 3 to 4 hrs by […]
Summary of the method: (§1)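 C57BL/6 bone-marrow neutrophils were isolated on a Percoll gradient (69–78% interface, >95% Ly-6G+) and seeded at 1.5 × 10^5 on poly-L-lysine coverslips. They were pretreated for 30 min in Locke's solution, then given 100 nM PMA for 3–4 h, PFA-fixed, and stained with Hoechst and anti-myeloperoxidase. NETs (decondensed MPO+ nuclei) were counted blind over ≥5 fields as % of total cells.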

Liver = assay: Metabolic stability in mouse liver microsomes; assay type: ADME
[4] = biological target: T1, Protein-arginine deiminase type-1 (Homo sapiens) (UniProt Q9ULC6); assay: Inhibition of PAD1 (unknown origin) using N-alpha-benzoyl-L-arginine ethyl ester as substrate assessed as citrulline production after 15 mins by COLDER assay
T1 sequence (whole entry): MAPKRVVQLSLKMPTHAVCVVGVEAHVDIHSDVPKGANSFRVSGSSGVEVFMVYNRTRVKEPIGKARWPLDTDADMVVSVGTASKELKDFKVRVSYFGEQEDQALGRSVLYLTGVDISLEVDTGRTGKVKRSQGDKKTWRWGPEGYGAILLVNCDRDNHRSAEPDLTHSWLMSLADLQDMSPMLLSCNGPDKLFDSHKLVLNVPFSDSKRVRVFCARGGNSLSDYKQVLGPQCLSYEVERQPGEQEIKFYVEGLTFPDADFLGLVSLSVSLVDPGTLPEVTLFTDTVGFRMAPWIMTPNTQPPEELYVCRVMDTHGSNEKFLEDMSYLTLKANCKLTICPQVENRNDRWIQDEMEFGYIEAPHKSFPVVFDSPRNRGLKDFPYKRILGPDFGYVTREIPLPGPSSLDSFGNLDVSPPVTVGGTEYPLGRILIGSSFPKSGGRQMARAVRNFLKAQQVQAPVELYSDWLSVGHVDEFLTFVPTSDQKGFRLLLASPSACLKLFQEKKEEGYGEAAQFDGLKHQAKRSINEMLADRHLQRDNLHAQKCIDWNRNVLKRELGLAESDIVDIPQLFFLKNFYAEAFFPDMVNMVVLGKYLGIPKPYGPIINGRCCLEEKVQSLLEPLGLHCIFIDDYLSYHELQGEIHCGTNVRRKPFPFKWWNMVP

Homo sapiens [5] = organism: Homo sapiens; assay: Selectivity ratio for PAD1 (unknown origin) over PAD2 (unknown origin)
Homo sapiens [6] = organism: Homo sapiens; assay: Selectivity ratio for PAD1 (unknown origin) over PAD3 (unknown origin)
U2OS [7] = assay: Antiproliferative activity against human U2OS cells expressing PAD4 assessed as cell viability after 72 hrs by XTT assay; assay type: functional, cell-based
Summary of the method: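 U2OS human osteosarcoma cells were plated and treated the next day with an eight-point concentration series for 72 h. Viability was read by XTT at 475 nm. EC50 was fitted to a dose–response equation with range (uninhibited minus background) and slope factor.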

[8] = Cytotoxicity against human neutrophils assessed as cell viability after 4 hrs by XTT assay; assay type: cell-based; conditions: Neutrophil
Summary of the method: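 Freshly isolated human neutrophils in RPMI 1640 with 10% FBS were seeded at 40 000 cells/well on poly-L-lysine and allowed to adhere for 1 h. They were exposed to compound at 1–500 μM for 4 h, and viability was read by XTT.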

[9] = biological target: Protein-arginine deiminase type-4 (Mus musculus) (UniProt Q9Z183); assay: Inhibition of PAD4 in C57BL/6 mouse bone marrow neutrophils assessed as inhibition of PMA-stimulated neutrophil extracellular trap formation at […] preincubated for 30 mins followed by PMA stimulation measured after 3 to 4 hrs by […]; summary of the method: as §1
[10] = biological target: T1, Protein-arginine deiminase type-1 (Homo sapiens); assay: Ratio of Kinact to Ki for PAD1 (unknown origin) using N-alpha-benzoyl-L-arginine ethyl ester as substrate assessed as citrulline production after 15 mins by COLDER assay
[11] = biological target: Protein-arginine deiminase type-4 (Homo sapiens) (UniProt Q9UM07); assay: Ratio of Kinact to Ki for PAD4 (unknown origin) using N-alpha-benzoyl-L-arginine ethyl ester as substrate assessed as citrulline production after 15 mins by COLDER assay
[12] = biological target: Protein-arginine deiminase type-2 (Homo sapiens) (UniProt Q9Y2J8); assay: Inhibition of PAD2 (unknown origin) using N-alpha-benzoyl-L-arginine ethyl ester as substrate assessed as citrulline production after 15 mins by COLDER assay
Sequence of Protein-arginine deiminase type-2 (Homo sapiens) (Q9Y2J8 whole entry): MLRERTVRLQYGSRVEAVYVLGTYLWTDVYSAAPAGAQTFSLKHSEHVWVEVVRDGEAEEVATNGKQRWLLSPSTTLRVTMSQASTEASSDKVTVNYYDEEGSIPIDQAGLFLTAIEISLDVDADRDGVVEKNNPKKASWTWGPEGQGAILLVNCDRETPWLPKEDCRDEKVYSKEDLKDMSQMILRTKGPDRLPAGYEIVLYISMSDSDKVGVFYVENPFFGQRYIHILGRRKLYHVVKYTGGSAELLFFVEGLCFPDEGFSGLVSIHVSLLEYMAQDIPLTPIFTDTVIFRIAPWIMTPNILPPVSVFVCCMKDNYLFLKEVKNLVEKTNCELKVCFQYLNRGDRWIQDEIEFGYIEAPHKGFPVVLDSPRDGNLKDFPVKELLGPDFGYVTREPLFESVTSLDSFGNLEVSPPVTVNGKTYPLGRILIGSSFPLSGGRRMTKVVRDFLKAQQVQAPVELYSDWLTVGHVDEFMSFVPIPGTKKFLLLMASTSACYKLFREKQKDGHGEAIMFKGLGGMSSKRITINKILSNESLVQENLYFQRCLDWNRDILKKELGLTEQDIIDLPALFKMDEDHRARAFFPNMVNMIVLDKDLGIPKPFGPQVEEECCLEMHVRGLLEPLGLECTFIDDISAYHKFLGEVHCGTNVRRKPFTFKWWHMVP

Sequence of Protein-arginine deiminase type-4 (Homo sapiens) (Q9UM07 whole entry): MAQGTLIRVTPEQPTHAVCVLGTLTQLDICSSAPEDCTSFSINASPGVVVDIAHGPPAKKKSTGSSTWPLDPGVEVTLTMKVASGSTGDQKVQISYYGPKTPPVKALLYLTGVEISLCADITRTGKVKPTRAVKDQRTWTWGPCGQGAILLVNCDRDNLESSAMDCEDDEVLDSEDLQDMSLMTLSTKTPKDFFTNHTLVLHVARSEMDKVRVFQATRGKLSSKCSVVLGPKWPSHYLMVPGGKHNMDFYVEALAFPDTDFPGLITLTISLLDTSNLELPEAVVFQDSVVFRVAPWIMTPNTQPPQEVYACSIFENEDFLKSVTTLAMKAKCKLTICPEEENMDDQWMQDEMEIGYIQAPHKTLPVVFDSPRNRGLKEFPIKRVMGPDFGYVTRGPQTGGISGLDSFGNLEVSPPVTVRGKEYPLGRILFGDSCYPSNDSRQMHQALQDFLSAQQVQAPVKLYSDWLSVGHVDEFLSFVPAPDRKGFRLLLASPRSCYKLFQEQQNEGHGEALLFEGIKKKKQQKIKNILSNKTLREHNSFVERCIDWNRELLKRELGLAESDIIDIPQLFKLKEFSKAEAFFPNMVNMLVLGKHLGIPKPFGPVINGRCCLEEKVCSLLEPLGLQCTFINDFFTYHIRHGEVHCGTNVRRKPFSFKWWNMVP
Sequence of Protein-arginine deiminase type-4 (Mus musculus) (Q9Z183 whole entry): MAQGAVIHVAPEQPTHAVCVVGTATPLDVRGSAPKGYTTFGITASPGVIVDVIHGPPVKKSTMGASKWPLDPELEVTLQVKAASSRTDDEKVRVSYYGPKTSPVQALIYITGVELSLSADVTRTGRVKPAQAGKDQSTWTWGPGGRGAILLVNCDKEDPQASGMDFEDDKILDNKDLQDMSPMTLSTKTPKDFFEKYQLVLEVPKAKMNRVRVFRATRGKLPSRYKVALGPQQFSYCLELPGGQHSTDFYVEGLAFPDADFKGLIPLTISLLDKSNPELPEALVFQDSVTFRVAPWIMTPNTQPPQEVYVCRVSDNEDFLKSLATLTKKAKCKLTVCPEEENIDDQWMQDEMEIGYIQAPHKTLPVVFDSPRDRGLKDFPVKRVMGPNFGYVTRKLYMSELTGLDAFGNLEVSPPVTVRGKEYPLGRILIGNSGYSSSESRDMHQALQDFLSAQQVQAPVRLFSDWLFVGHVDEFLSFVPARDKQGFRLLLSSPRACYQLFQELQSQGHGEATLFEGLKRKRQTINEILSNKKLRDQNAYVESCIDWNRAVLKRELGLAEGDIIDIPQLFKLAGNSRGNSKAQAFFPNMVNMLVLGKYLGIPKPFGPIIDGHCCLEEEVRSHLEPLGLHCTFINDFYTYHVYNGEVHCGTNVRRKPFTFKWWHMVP

SMILES: N=C(CF)NCCC[C@H](NC(=O)c1ccccc1)C(N)=O
- inhibition [1]: inactive

SMILES: N=C(CCl)NCCC[C@H](NC(=O)c1ccccc1)c1nn[nH]n1
- Activity (U2OS [2]): inactive

SMILES: N=C(CCl)NCCC[C@H](NC(=O)c1ccccc1)C(N)=O
- inhibition [3]: Active

SMILES: N=C(CF)NCCC[C@H](NC(=O)c1ccccc1)c1nn[nH]n1
- inhibition [1]: inactive
- Activity (U2OS [2]): inactive

SMILES: N=C(CF)NCCC[C@H](NC(=O)c1ccccc1C(=O)O)c1nn[nH]n1
- Stability (Liver): Stable
- inhibition [4]: Active
- inhibition [1]: inactive
- Selectivity ratio (Homo sapiens [5]): 20
- Activity (U2OS [2]): inactive
- Selectivity ratio (Homo sapiens [6]): 20

SMILES: N=C(CCl)NCCC[C@H](NC(=O)c1ccc(-c2ccccc2)cc1)c1nn[nH]n1
- Activity (U2OS [2]): inactive

SMILES: N=C(CCl)NCCC[C@H](NC(=O)c1ccccc1C(=O)O)c1nn[nH]n1
- Selectivity ratio (Homo sapiens [5]): 15
- Activity (U2OS [2]): inactive
- Selectivity ratio (Homo sapiens [6]): 15
- Ratio [10]: 82000 M⁻¹ min⁻¹
- Ratio [11]: 159000 M⁻¹ min⁻¹

SMILES: CC(C)(C)n1nnc([C@H](CCCNC(=N)CCl)NC(=O)c2ccccc2)n1
- Activity (U2OS [2]): inactive

Second part, led by results:

- EC50 (U2OS [7]): 45 µM
- Stability (Liver): Stable
- inhibition [1]: inactive
SMILES: CC(C)(C)n1nnc([C@H](CCCNC(=N)CF)NC(=O)c2ccc(-c3ccccc3)cc2)n1
- viability at 20 µM (U2OS [2]; read-out: Activity): > 50%

- EC50 (U2OS [7]): 10 µM
- inhibition [1]: inactive
SMILES: CC(C)(C)n1nnc([C@H](CCCNC(=N)CCl)NC(=O)c2ccc(-c3ccccc3)cc2)n1
- EC50 [8]: 31 µM

- Stability (Liver): Stable
- inhibition [9]: Active
SMILES: CC(C)(C)n1nnc([C@H](CCCNC(=N)CCl)NC(=O)c2ccccc2C(=O)O)n1
- EC50 [8]: 985 µM
- Activity (U2OS [2]): inactive

- Stability (Liver): Stable
- inhibition [1]: inactive
- inhibition [12]: Active
SMILES: CC(C)(C)n1nnc([C@H](CCCNC(=N)CF)NC(=O)c2ccccc2C(=O)O)n1
- Activity (U2OS [2]): inactive

- inhibition [1]: inactive
SMILES: N=C(CF)NCCC[C@H](NC(=O)c1ccc(-c2ccccc2)cc1)c1nn[nH]n1
- Activity (U2OS [2]): inactive

- inhibition [1]: inactive
SMILES: CC(C)(C)n1nnc([C@H](CCCNC(=N)CF)NC(=O)c2ccccc2)n1
- Activity (U2OS [2]): inactive
